Here are results for three compounds from PMC3230563 (International Journal of Nanomedicine, 2011).

Molecules are shown by their SMILES.

The test system of one series is rat. To be noted: oral, no reference given; cited from earlier work.
A short description of series [1]: In vivo pharmacokinetics in rats. Set-up: species or system Male Wistar rats. The settings on record: for half-life: T1/2, rat; for Tmax: Tmax average. The procedure, abridged: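 Fasted (12 h) male Wistar rats under 0.5% isoflurane received 200 μg/kg in isotonic solution by tail-vein bolus (n = 4). Serial intracardiac blood went into 0.109 M citrate from 2 min to 24 h, and plasma was stored at −20°C. Concentration came from an anti-Xa chromogenic calibration curve, with over-range samples diluted in human normal plasma. Noncompartmental PK used trapezoidal AUC; bioavailability was the dose-corrected oral/IV AUC ratio.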

[2] abbreviates: male, Wistar, rat, plasma, iv, 200 ug/kg.
The mark [3] stands for this setting: male, Wistar, rat, plasma, iv, 200 ug/kg, IV bolus.
Setting [4] is: male, Wistar, rat, plasma, po, 5 mg/kg.
Where [5] appears, read: male, Wistar, rat, plasma, po, 5 mg/kg, 5 mg/kg Fp.
The mark [6] stands for this setting: male, Wistar, rat, plasma, sc, 200 ug/kg.
Setting [7] is: rat, IV bolus, 200 μg/kg, listed as IV Fp solution.

`CCCCCCCCCCCCCCCC[N+](C)(C)C` [CTAB, hexadecyltrimethyl ammonium bromide]: the LD50 (in general, the dose at which mortality reaches 50%) in the series on rat is given as 410 mg/kg.
Take `CO[C@H]1O[C@H](COS(=O)(=O)O)[C@@H](O[C@@H]2O[C@@H](C(=O)O)[C@@H](O[C@H]3O[C@H](COS(=O)(=O)O)[C@@H](O[C@@H]4O[C@H](C(=O)O)[C@@H](O[C@H]5O[C@H](COS(=O)(=O)O)[C@@H](O)[C@H](O)[C@H]5NS(=O)(=O)O)[C@H](O)[C@H]4O)[C@H](OS(=O)(=O)O)[C@H]3NS(=O)(=O)O)[C@H](O)[C@H]2OS(=O)(=O)O)[C@H](O)[C@H]1NS(=O)(=O)O` [Fp, fondaparinux]: the AUC(0-inf) – broadly, the area under the concentration-time curve extrapolated to infinity – in series [1] (setting [2]) is 2300 ng·h/mL; in series [1] (setting [4]), 812 ng·h/mL; in series [1] (setting [6]) it was 2570 ng·h/mL. Moreover, the results for the Cmax in series [1] (setting [2]), in series [1] (setting [4]) and in series [1] (setting [6]) were 1420 ± 120 ng/mL, 60 ± 20 ng/mL and 836 ± 190 ng/mL, respectively. The bioavailability (commonly the share of a dose that reaches the circulation, judged against a reference dose that is usually intravenous) in series [1] (male, Wistar, rat, plasma, iv, 200 ug/kg, Absolute bioavailability, IV bolus, 200 μg/kg (reference)) was determined as 100%. The mean residence time (MRT) (usually a mean duration of stay, worked out from the concentration-time curve) in series [1] (male, Wistar, rat, plasma, iv, 200 ug/kg, MRT, IV bolus) was 1.17 h; in series [1] (male, Wistar, rat, plasma, po, 5 mg/kg, MRT, 5 mg/kg Fp), 1.36 h; in series [1] (male, Wistar, rat, plasma, sc, 200 ug/kg, MRT) it was 3.87 h; in series [1] (setting [7]) it was 1.8028 ± 0.4345 h. In addition, the half-life (usually the time needed for the level to fall by half in the phase considered) in series [1] (setting [3]) was 1.8 h; in series [1] (setting [5]) it was 0.862 ± 0.607 h; in series [1] (setting [6]), 1.47 ± 1.4 h. The Tmax (commonly the time at which the peak concentration occurs) is 0.0333 h in series [1] (setting [3]), 2 h in series [1] (setting [5]) and not above 1 h in series [1] (setting [6]). Also, in series [1] (oral Fp solution alone, 0.5, 2 mg/kg, limit of quantification 0.01 μg/mL), the “anti-Xa level in rat plasma” value is listed as “below the limit of quantification”. Besides, the Clearance in series [1] (rat, IV bolus, 200 μg/kg) is 490.52 ± 14.74 µL/min; in series [1] (rat, SC, 200 μg/kg), 493.89 ± 5.478 µL/min; in series [1] (rat, oral, 5 mg/kg Fp), 455.43 ± 14.51 µL/min. The T1/2 in series [1] (setting [7]) came out at 1.175 ± 0.2938 h. In series [1] (rat, SC, 200 μg/kg, dose corrected AUC versus IV, listed as SC Fp solution), the Absolute bioavailability is 115.84 ± 17.92 (4) %. For the same compound, the Tmax average in series [1] (rat, SC, 200 μg/kg, listed as SC Fp solution) worked out at 1 h.
For the compound `CCCCCCCCCCCCCCCCCCN` [SA, stearylamine], the LD50 in the series on rat is on record as 1395 mg/kg.
